Screening data deposited in PubChem BioAssay by several laboratories.
GAA850 FXN act – FXN promoter activators, primary screen, cell-based, luciferase luminescence, HEK293 lucGAA850. HEK293 lucGAA850 FXN promoter luciferase reporter, 24 h; percent of 10 µM SAHA response. activation, % at 6 µM. 0.56% of 360,000 active;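 active = activation above the average of all compounds screened plus 3 SD, cutoff fixed separately per campaign, cut at about 7.5% in these data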
CHOP inh – inhibitors of CHOP promoter induction, primary screen, cell-based, unfolded protein response, luciferase reporter. CHO-K1 CHOP-promoter luciferase, tunicamycin-induced, 15-18 h. inhibition, % at 10 µM. 3.8% of 220,000 active;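 active = compounds that reduced the stress-induced luciferase reporter signal by more than about 70% of percent inhibition, limit read from the data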
UPR CHOP act – activators of apoptotic CHOP UPR arm, primary screen, cell-based, CHO-CHOP luciferase reporter, luminescence, uHTS; UPR activation; percent of tunicamycin response over DMSO baseline; activation, % at 10 µM; 0.34% of 330,000 active;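 active = at 10 µM dose, activation of 40% or more, normalized to positive control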
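Assay system: CHO cells with stable CHOP pathway luciferase reporter; Buffer or medium: F12 plus 10% serum; Times: 16-18 h cell attachment, then 6 h compound exposure, 37 °C; Signal: luciferase luminescence; Read-out basis: percent activation relative to tunicamycin control; Control set: tunicamycin high control, DMSO low control.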
UPR XBP1 act – activators of adaptive XBP1 UPR arm, primary screen, cell-based, CHO-XBP1 luciferase reporter, luminescence, uHTS; IRE1-XBP1 UPR activation; percent of tunicamycin response, DMSO as zero; activation, % at 20 µM; 0.33% of 330,000 active;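 active = versus positive control, 20 µM dose yields 30% or more activation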
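Assay system: IRE1-XBP1 luciferase reporter CHO line. Input: 1000 cells/well. Buffer or medium: F12 with 10% serum. Doses: 20 µM, 1% DMSO. Times: overnight seeding at 37 °C, 6 h compound treatment at 37 °C. Technique: Steady-Glo luciferase glow luminescence, 10 min after reagent addition.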
GAA30 counter – GAA30 FXN promoter activators, confirmation, counter-screen for GAA850 frataxin promoter activator project, cell-based, luminescence, HEK293, lucGAA30, triplicate; shares compounds with GAA850 FXN act; HEK293 lucGAA30 FXN promoter luciferase, 24 h; DMSO = 0%, 5 µM ipriflavone = 100%; activation, % at 6 µM; 66% of 1,900 active; AID 588350, 2011;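 active = mean activation above the mean of solvent-only control wells plus 3 SD, cut at about 22% in these data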;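 note: counterscreen of GAA850 promoter hits where activity marks nonselective or luminescence artifacts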
FXN GAA850 conf – FXN GAA850 promoter activators in reporter cells, confirmation, cell-based, luminescence, HEK293 lucGAA850, triplicate. shares compounds with GAA850 FXN act. HEK293 lucGAA850 FXN promoter luciferase reporter, 24 h; 100% = activation by SAHA. activation, % at 6 µM. 86% of 1,900 active. AID 588351, 2011;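 active = mean activation above a set limit taken from the primary screen, cut at about 8% in these data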
Of the large screens only hits and unclear results are named; the others gave an inactive call (follow-up assays come after a bar, where shown). The full list was thinned out, with hits kept by preference.

CN=C1S/C(=C\c2ccc(O)c(OC)c2)C(=O)N1C	GAA850 FXN act 9.9 (no result: CHOP inh) | GAA30 counter 113.0 | FXN GAA850 conf 34.8
CCCS(=O)(=O)NC(=O)C1(C)CCCN(C(=O)c2nc3ccccc3s2)C1 (configuration not stated)	none (no result: CHOP inh, UPR CHOP act, UPR XBP1 act)
O=C(Nc1nc2ccccc2s1)c1ccc2sc([C@H]3C[C@H](O)[C@@H](CO)O3)nc2c1	none (no result: CHOP inh, UPR CHOP act, UPR XBP1 act)
COc1cc(Cl)c([C@@H]2C[C@H]3CN(c4ccccc4)C(=O)[C@]34CCCN24)cc1OC	none
CCOC(=O)[C@H]1[C@H]2COc3ccc(Br)cc3[C@@H]2N2C(=O)c3c(C)cc(C)cc3NC(=O)[C@@]12C	GAA850 FXN act 14.4 (no result: CHOP inh) | GAA30 counter 28.3 | FXN GAA850 conf 18.6
Cc1ccc(NC(=O)C(NC2CCCc3ccccc32)c2ccccc2)c([N+](=O)[O-])c1 (configuration not stated)	GAA850 FXN act 9.6 | GAA30 counter inactive | FXN GAA850 conf 17
CC1(C(=O)NS(=O)(=O)c2cccc(F)c2)CCN1C(=O)CC1CCCCC1 (configuration not stated)	none (no result: CHOP inh, UPR CHOP act, UPR XBP1 act)
CN(CC(O)CON=C1c2ccccc2-c2ccccc21)S(=O)(=O)c1ccc(Br)cc1 (configuration not stated)	none
CCOc1ccc(C(=O)Nc2ccc(NC(=O)c3ccco3)c(Cl)c2)cc1Br	GAA850 FXN act 11.9 | GAA30 counter inactive | FXN GAA850 conf 8.4
Cc1ccc2nc(C(F)(F)F)c(C#N)c(N)c2c1	GAA850 FXN act 40.1 | GAA30 counter 79.4 | FXN GAA850 conf 77.4
COc1ccc([C@@H]2[C@@H]3C(=O)N(C(C)(C)C)C(=O)[C@@H]3[C@]3(CC(C)C)C(=O)N(c4cccc(F)c4)C(=O)N23)cc1	GAA850 FXN act 15 (no result: CHOP inh) | GAA30 counter 46 | FXN GAA850 conf 16
COc1ccc(N=C2S/C(=C\c3cc(C)n(C)c3C)C(=O)N2CC(C)C)cc1	none
COc1ccccc1C1c2ccc3ccccc3c2Oc2ncn(CCN(C)C)c(=N)c21 (configuration not stated)	none (no result: CHOP inh)
N#Cc1nc(-c2ccccc2F)oc1N1CCCCC1	none (no result: CHOP inh)
COCCNC(=O)C1CCCN(C(=O)c2ccc3sccc3c2)CC1 (configuration not stated)	none (no result: CHOP inh, UPR CHOP act, UPR XBP1 act)
Nc1c(Cl)ncnc1N/N=C/c1ccc(O)cc1	GAA850 FXN act 7.8 | GAA30 counter 52 | FXN GAA850 conf 14
CNc1ncnc2c1ncn2[C@H]1CN(Cc2ccc(OC)cc2)C[C@@H](CO)O1	none (no result: CHOP inh, UPR CHOP act, UPR XBP1 act)
CCOC(=O)[C@@H]1[C@H]2COc3ccc(Br)cc3[C@@H]2N2C(=O)N(c3cccc(Cl)c3)C(=O)[C@@]12C	GAA850 FXN act 9.9 (no result: CHOP inh) | GAA30 counter inactive | FXN GAA850 conf inactive
S=C(Nc1ccc(Oc2ccccc2)cc1)NC1CCCCCC1	none (no result: UPR CHOP act, UPR XBP1 act)
Clc1ccc(-n2cnc3c(Cl)ncnc32)cc1Cl	none (no result: CHOP inh, UPR CHOP act, UPR XBP1 act)
O=C(Nc1ccc2c(c1)OCO2)c1n[nH]c(=O)c2ccccc12	GAA850 FXN act 9.8 | GAA30 counter 100 | FXN GAA850 conf 40
CCCNC(=O)c1oc2ccc3c(c2c1C)C=CC(C)(C)O3	GAA850 FXN act 10 (no result: CHOP inh) | GAA30 counter 91 | FXN GAA850 conf 41
COC(=O)c1c(NC(=O)c2ccoc2C)sc2c1CCC2	none
C=CC(=O)Oc1ccc(N2Cc3ccccc3C2=O)cc1	GAA850 FXN act 8.0 (no result: CHOP inh) | GAA30 counter 32 | FXN GAA850 conf inactive
CCCOC(=O)c1c(N)sc(C(=O)OCC)c1C	GAA850 FXN act 14 | GAA30 counter 64 | FXN GAA850 conf 25
COc1ccc(-c2nnc(Nc3nc4c(OC)cccc4s3)o2)c(OC)c1	GAA850 FXN act 9.0 | GAA30 counter inactive | FXN GAA850 conf 23.4
O=C(NCc1ccncc1)C(=O)NCC1OCCN1S(=O)(=O)c1ccccc1 (configuration not stated)	none (no result: CHOP inh, UPR CHOP act, UPR XBP1 act)
COC(=O)c1c(NC(NC(=O)C(C)C)C(Cl)(Cl)Cl)sc2c1CCC2 (configuration not stated)	none
Oc1ccc(Nc2ccnc3cc(Cl)ccc23)cc1	GAA850 FXN act 10 | GAA30 counter 39 | FXN GAA850 conf 11
CCc1nc2c(OCCC3CCCCC3)cccn2c1N(C=O)Cc1ccc(OC)cc1	none (no result: CHOP inh, UPR CHOP act, UPR XBP1 act)
CCOC(=O)N/N=C/c1c(C)nn(-c2ccccc2Cl)c1Cl	GAA850 FXN act 8.2 | GAA30 counter 93 | FXN GAA850 conf 34
O=C1CC(c2ccc(O)c(O)c2)Oc2c1ccc(O)c2O (configuration not stated)	none
COCc1nc2oc3ccc(C)cc3c(=O)c2cc1C(=O)OC	GAA850 FXN act 7.9 (no result: CHOP inh) | GAA30 counter 119.2 | FXN GAA850 conf 47.3
CN(C)C(CNC(=O)CSc1nc2sc3c(c2c(=O)n1C)CCCC3)c1ccccc1 (configuration not stated)	GAA850 FXN act 7.9 (no result: CHOP inh) | GAA30 counter inactive | FXN GAA850 conf 7.6
CCCn1cnc2c(cnn2-c2ccc(F)cc2)c1=O	GAA850 FXN act 10.0 | GAA30 counter 59 | FXN GAA850 conf 18
CC1=CC(C)(C)n2c(O)c(N=N)c3c(C)ccc1c32	none
CN(C(=S)NC1CCCCC1)C1(c2ccccc2Cl)CCCCC1=O (configuration not stated)	GAA850 FXN act 8.8 | GAA30 counter inactive | FXN GAA850 conf 9.2
O[C@@H]1CN(Cc2cccs2)[C@@H](c2ccc(Cl)cc2)C[C@H]1n1cc(-c2ccc(F)cc2)nn1	none (no result: CHOP inh, UPR CHOP act, UPR XBP1 act)
COc1cccc(C(NC(C)=O)c2nc(-c3ccc4c(c3)OCO4)cs2)c1 (configuration not stated)	none (no result: CHOP inh, UPR CHOP act, UPR XBP1 act)
CCCNC(=O)c1oc2ccc3c(c2c1C)C(=O)CC(C)(C)O3	GAA850 FXN act 7.9 | GAA30 counter 107 | FXN GAA850 conf 36
CCCCC1=CC2=C(c3ccco3)C(=O)C(C)(OC(=O)c3ccc(OC)cc3)C(=O)C2=CN1CCOC (configuration not stated)	none
CN(c1ccc(C(=O)Nc2ccc3c(c2)OCCO3)cc1)S(C)(=O)=O	GAA850 FXN act 9.2 | GAA30 counter 93 | FXN GAA850 conf 29
Cc1cc2nc3ccc(N(C)C)cc3nc2cc1N	GAA850 FXN act 7.8 (no result: CHOP inh) | GAA30 counter 119.3 | FXN GAA850 conf 34.3
OC(COc1ccccc1)CN1CCN(C(c2ccccc2)c2ccccc2)CC1 (configuration not stated)	none (no result: CHOP inh)
COc1cccc(NC(=O)c2cc3c(=O)n4ccccc4nc3n(CC(C)C)c2=N)c1	none
CC1OC23CCCCC2C(C#N)(C(=N)O3)C1(C#N)C#N (configuration not stated)	none
